Screens: PubChem, several laboratories
UCH37 inh – inhibitors of human UCH37 deubiquitinase, primary screen, biochemical, Ub-AMC cleavage, fluorescence. Ubiquitin carboxyl-terminal hydrolase isozyme L5 (Homo sapiens), Q9Y5K5. purified proteasome/UCH37. inhibition, % (no concentration beside the values). hit rate 0.33% among 330,000;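 active = mean inhibition over replicate wells above about 20%, limit read from the data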
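Material: Human UCH37 enzyme supplied as purified proteasome complex | Schedule: 30 min preincubation with enzyme, 25 min cleavage at room temperature | Detection: AMC fluorescence 355/460 nm | Measure: % inhibition of Ub-AMC cleavage fluorescence | Controls: Wells without proteasome as full block, compound-free enzyme plus substrate as uninhibited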
A3A deaminase – APOBEC3A ssDNA deaminase inhibitors, primary screen, selectivity assay for APOBEC3G inhibitor project, biochemical, FAM/TAMRA oligo cleavage fluorescence; DNA dC->dU-editing enzyme APOBEC-3A (Homo sapiens), P31941; recombinant A3A, FAM/TAMRA ssDNA deamination fluorescence; inhibition, % at 20 µM; hit rate 0.41% among 330,000; AID 493011, 2011;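 active = at least 40% inhibition at 20 µM here, with at most 30% in a related deaminase screen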
Target sequence (P31941 whole entry, looked up): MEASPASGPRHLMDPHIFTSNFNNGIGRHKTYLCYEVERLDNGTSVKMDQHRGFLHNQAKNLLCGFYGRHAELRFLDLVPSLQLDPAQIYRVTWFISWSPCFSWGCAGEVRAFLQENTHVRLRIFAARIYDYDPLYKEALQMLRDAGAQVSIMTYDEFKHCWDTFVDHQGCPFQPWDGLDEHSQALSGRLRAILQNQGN
JMJD2C inh – inhibitors of GASC-1 histone demethylase, primary screen, biochemical, fluorescence, DELFIA europium; Lysine-specific demethylase 4C (Homo sapiens), Q9H3R0; inhibition, % at 2.35 µM; GST-JMJD2C(1-420) H3K9me3 demethylation; hit rate 0.069% among 330,000;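 active = more than half of a compound's replicate wells show inhibition beyond 50%, single wells judged on their own value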;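 note: signal counts dimethyl H3K9 product captured on neutravidin plate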
Target sequence (Q9H3R0 1-420 limits assumed): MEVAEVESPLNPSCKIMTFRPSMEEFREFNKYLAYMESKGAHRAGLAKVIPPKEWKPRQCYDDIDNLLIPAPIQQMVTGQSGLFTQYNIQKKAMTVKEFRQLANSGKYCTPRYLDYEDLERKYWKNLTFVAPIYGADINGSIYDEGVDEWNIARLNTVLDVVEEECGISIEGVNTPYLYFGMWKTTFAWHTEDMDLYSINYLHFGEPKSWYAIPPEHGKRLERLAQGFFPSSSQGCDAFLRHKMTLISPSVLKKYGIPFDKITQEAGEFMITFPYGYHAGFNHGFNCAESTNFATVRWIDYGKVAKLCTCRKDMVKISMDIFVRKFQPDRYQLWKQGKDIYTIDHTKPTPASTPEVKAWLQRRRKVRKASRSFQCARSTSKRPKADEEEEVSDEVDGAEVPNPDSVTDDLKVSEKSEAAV
A3G deaminase – APOBEC3G DNA deaminase inhibitors, primary screen, biochemical, fluorescence, single-stranded DNA substrate, uHTS. inhibition, % at 20 µM. recombinant A3G, ssDNA deamination FAM/TAMRA fluorescence. DNA dC->dU-editing enzyme APOBEC-3G (Homo sapiens), Q9HC16. hit rate 0.28% among 330,000. AID 493012, 2011;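 active = inhibition of at least 40% at 20 µM, with no more than 30% in the related APOBEC3A deaminase screen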
A3G conf – APOBEC3G deaminase inhibitor retest, confirmation, biochemical, fluorescence, single-stranded DNA substrate, single concentration. shares compounds with A3G deaminase. recombinant A3G ssDNA deaminase, UDG/FAM-TAMRA fluorescence. inhibition, % at 20 µM. hit rate 72% among 890. AID 493152, 2011;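 active = inhibition reaching a set limit in any replicate at 20 µM, the limit being 80% of the first screen's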
UDG A3G counter – E. coli UDG inhibitors, confirmation, counter-screen for APOBEC3G inhibitor project, biochemical, single concentration, fluorescence, FAM/TAMRA oligo. shares compounds with A3G deaminase. AID 504715, 2011. UDG counterscreen. 710 tested, under 10 active. inhibition, % at 20 µM;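 active = compounds giving 40% or more inhibition at 20 µM in any one of the three replicates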;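 note: inhibitors lower the FAM signal released by uracil excision and alkaline cleavage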
A number is an active result; n = inactive; x = no result shown. Rows were chosen to be rich in hits. Some 0.97% of all compounds tested hit in one or more screens of this group.

SMILES	UCH37 inh	A3A deaminase	JMJD2C inh	A3G deaminase	A3G conf	UDG A3G counter
O=C(Nc1ccccc1C(=O)NN=Cc1ccc(F)cc1)c1ccccc1Br	n	x	x	x	x	x
O=C(CN1CCN(Cc2ccccc2)CC1)NN=C/C=C\c1ccco1	n	x	x	x	x	x
O=C(NN=Cc1ccccn1)c1cc(Br)ccc1O	n	x	x	x	x	x
Cn1cccc1/C=N/n1c(-c2ccco2)n[nH]c1=S	x	n	n	44.1	79.7	n
Cc1cc(C)nc(N=C(N)Nc2cccc([N+](=O)[O-])c2)n1	n	x	x	x	x	x
Cc1ccc(/C=N/n2c(-c3ccncc3)n[nH]c2=S)o1	x	n	n	46.7	90.3	n
Cc1ccc(C(=O)CSc2ccc(-c3ccccc3)nn2)cc1	n	n	n	73.9	n	n
COC(=O)Cc1sc(-c2ccccn2)nc1-c1ccccc1	n	n	n	48.8	41.3	n
S=c1[nH]c2ccccc2n1Cc1ccccc1	n	n	n	49.7	53.8	n
COc1cc(C=Nn2c(-c3n[nH]c4c3CCC4)n[nH]c2=S)ccc1O	n	x	x	x	x	x
Nc1nonc1-n1nnc(C(=O)NN=Cc2ccccc2Cl)c1CSc1ccccc1	n	x	x	x	x	x
Cc1cccc(-c2n[nH]c(=S)n2N=C/C=C/c2ccco2)c1	n	x	x	x	x	x
O=c1c2ccccc2sn1-c1cc(S(=O)(=O)N2CCOCC2)ccc1N1CCOCC1	n	n	n	77.2	76.8	n
COc1ccccc1-c1nc2sc(=Cc3cccs3)c(=O)n2n1	n	x	x	x	x	x
CC(C)CC(=O)N[C@H](C(=O)N[C@H](C(=O)N[C@@H](CC(C)C)[C@@H](O)CC(=O)N[C@@H](C)C(=O)N[C@@H](CC(C)C)[C@@H](O)CC(=O)O)C(C)C)C(C)C	n	n	x	74.5	n	x
NC(=O)c1cc2ccccc2oc1=NNC(=O)c1cccc(F)c1	n	x	x	x	x	x
Cc1ccc(-n2c(N)c(C(=O)N3CCN(C)CC3)sc2=S)cc1	n	n	n	45.7	74.5	n
S=c1[nH]nc(-c2ccco2)n1/N=C/c1ccccn1	x	n	n	59.3	83.0	n
Cc1ccc(C)c(NC(=O)CN(C)C(=O)c2ccc(-n3cncn3)c([N+](=O)[O-])c2)c1	n	n	n	68.9	n	n
Cn1c(=O)[nH]c(=O)c2c1nc(N1CCNCC1)n2Cc1ccccc1Cl	n	n	n	n	x	x
C=CCn1c(N)c(C(=O)NCCC2=CCCCC2)sc1=S	n	n	n	47.2	n	x
CCN(CC)C(=O)c1sc2nc(N3CCOCC3)c3c(c2c1N)CCCC3	n	n	n	49	n	x
Nc1c(C(=O)N2CCCCC2)sc(=S)n1-c1ccccc1	n	n	n	56.0	n	x
O=C(Cc1ncon1)Nc1ccc(F)c(F)c1F	n	n	n	66.2	n	x
S=c1[nH]nc(-c2ccco2)n1/N=C/c1ccc(Cl)c(Cl)c1	x	n	n	44.0	n	n
SMILES	UCH37 inh	A3A deaminase	JMJD2C inh	A3G deaminase	A3G conf	UDG A3G counter
CN(C)/C=C(/C(=O)c1ccc(Cl)c(Cl)c1)S(C)(=O)=O	n	n	n	n	x	x
COc1cc(C=NNC(=O)c2cc(-c3cccn3C)n[nH]2)cc(OC)c1OC	n	x	x	x	x	x
COC(=O)CSc1n[nH]c(=S)s1	n	n	n	49.9	64.9	n
Cc1ccc(-c2n[nH]c3c2C(c2cccc(O)c2)N(c2ccc(C(=O)O)cc2)C3=O)cc1 (stereo not given)	n	n	n	n	x	x
S=c1[nH]nc(-c2ccncc2)n1/N=C/C=C/c1ccco1	x	n	n	57.4	73.8	n
O=c1[nH]c(=O)c2nnc(NN=Cc3ccc(O)cc3)nc2[nH]1	n	x	x	x	x	x
CC(C)Oc1c(Br)cc(Br)cc1C=NNC(N)=S	n	x	x	x	x	x
COc1cc(/C=N/n2c(-c3n[nH]c4c3CCC4)n[nH]c2=S)ccc1O	x	n	n	46.6	57.9	n
O=C1C=CC(=O)C(C2=C3C(=O)N(CCc4ccccc4)CC(=O)N3CCC2)=C1	n	n	n	89.7	93.2	n
CCOC(=O)CN1C(=O)N[C@@H](c2cccs2)C(C(=O)OC)=C1C	n	n	n	n	x	x
Cc1ccc(C(=O)N2CCC(C(=O)NC3CCCC3)CC2)cc1	n	n	n	69.0	n	n
CCOC(=O)C1=C(C)N(c2ccc(OC)cc2)C(=O)/C1=C\c1ccc(O)c(OCC)c1	x	n	n	67.3	n	x
CCN(CC)S(=O)(=O)c1cc(NC(=O)Cn2ncc(Cl)c(Cl)c2=O)ccc1C	n	n	n	54.9	n	x
Cc1ccc(/C=N/n2c(-c3ccco3)n[nH]c2=S)cc1	x	n	n	40.5	65.5	n
Fc1cccc(-c2n[nH]c(=S)n2-c2ccccc2)c1	n	n	n	40.6	85.8	n
Cc1nn(-c2ccccc2)c(Cl)c1C=NNC(=O)c1ccncc1	n	x	x	x	x	x
Cc1ccn2c(C(=O)c3ccc(Cl)cc3)cnc2c1	n	n	n	45.6	n	x
O=[N+]([O-])c1ccc(Cl)c(C=Nn2c(-c3cccnc3)n[nH]c2=S)c1	n	x	x	x	x	x
CC(=NN=C(N)SC1CC(=O)N(c2ccc(Cl)c(Cl)c2)C1=O)c1cccs1 (stereo not given)	n	x	x	x	x	x
Cc1ccc(-n2c(-c3ccco3)n[nH]c2=S)cc1	n	n	n	44.5	72.0	n
Nc1nonc1-n1nnc(C(=O)NN=Cc2cccnc2)c1CSC1=NCCS1	n	x	x	x	x	x
Cc1occc1C(=O)NN=Cc1ccc(OCc2ccccc2)cc1	n	x	x	x	x	x
Cc1cc(NC(=O)Nc2ccccc2)n(C(C)(C)C)n1	n	n	n	60.5	n	x
C/C(C=NNC(=O)c1cccnc1)=C\c1ccccc1	n	x	x	x	x	x
Cc1ccc(/C=N/n2c(-c3ccncc3)n[nH]c2=S)s1	x	n	n	49.4	82.4	n
SMILES	UCH37 inh	A3A deaminase	JMJD2C inh	A3G deaminase	A3G conf	UDG A3G counter
Oc1cccc(/C=N/N=C/c2cccc(O)c2O)c1O	x	n	n	n	x	x
COc1cccc(NC(=O)CC2SC(=NS(=O)(=O)c3ccccc3)N(c3ccccc3)C2=O)c1 (stereo not given)	n	x	x	x	x	x
Cc1cc(C)n(CC(=O)NN=Cc2ccccn2)n1	n	x	x	x	x	x
C[C@]12CCC3C(CC[C@H]4CC(O)CC[C@]34C)C1CCC2=NO (stereo not given in full)	n	x	x	x	x	x
C/C(C=Nn1c(-c2ccncc2)n[nH]c1=S)=C\c1ccco1	n	x	x	x	x	x
O=S1OC(c2ccccc2)c2cc(Cl)ccc21 (stereo not given)	n	n	n	41.5	n	x
O=C(O)c1ccc(/C=N/n2cc(-c3ccccc3)[nH]c2=S)cc1	x	n	n	58.4	80.1	n
CC(Sc1ccccc1)C(=O)NN=Cc1ccccc1 (stereo not given)	n	x	x	x	x	x
Cc1ccc(/C=C2\SC(=S)N(Cc3ccccc3)C2=O)o1	n	n	x	n	x	x
O=C(CSc1nc2ncccc2[nH]1)NCc1ccco1	n	n	n	n	x	x
S=c1[nH]c(-c2ccccc2)cn1/N=C/c1cccnc1	x	n	n	50.5	73.2	n
